These results are taken from ChEMBL document CHEMBL1143798, “Pyrimido[4,5-c]quinolin-1(2H)-ones as a novel class of antimitotic agents: Synthesis and in vitro cytotoxic activity” (Eur J Med Chem, 2007).

Molecules are shown by their SMILES.

For assay [1], the system named is HT-1080. The assay can be described thus: Cell cycle arrest in human HT1080 cells by accumulation at S phase at 5 uM after 36 hrs. Type of assay: functional. Put shortly: (§1)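 HT-1080 fibrosarcoma cells exposed 36 h, then trypsinized, PBS-washed, fixed in 50% ethanol and stained with propidium iodide containing RNase; DNA content measured by flow cytometry and cell-cycle phase distribution (G0/G1, S, G2/M) determined from DNA histograms.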

The subject of assay [2] is HT-1080. Briefly: Cell cycle arrest in human HT1080 cells by accumulation at G2/M phase at 5 uM after 36 hrs. Type of assay: functional. Summed up:
as §1

Assay [3] concerns HT-1080. Briefly: Induction of apoptosis in human HT1080 cells by flow cytometer. In kind it is functional. Put shortly:
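HT-1080 cells incubated 36 h, ethanol-fixed (50%) and stained with RNase-containing propidium iodide; apoptosis estimated by flow cytometry as sub-diploid peak in DNA-content histogram, expressed as percentage of total events collected.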

Assay [4] relates to HT-1080. Briefly: Cytotoxicity against human HT1080 cells by MTT assay. In kind it is functional, cell-based. Put shortly: (§2)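 Cells grown in DMEM with 10% FBS and antibiotics at 37 °C, 5% CO2, seeded ~5000/well; compound in DMSO added after 24 h, 72 h exposure. MTT (1 mg/mL final, serum- and phenol-red-free DMEM) 4 h, formazan dissolved in 2-propanol, OD 550 nm (ref 690 nm). IC50 = concentration halving OD vs untreated; mean of three independent experiments with SD; doxorubicin positive control.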

In a further assay the test system is HT-29. Briefly: Cytotoxicity against human HT29 cells by MTT assay. In kind it is functional, cell-based. Put shortly: as §2
A general note: Formazan colour is commonly taken as a measure of viable cells.

Assay [5] has as its system HT-1080. The assay can be described thus: Cell cycle arrest in human HT1080 cells by accumulation at G0/G1 phase at 5 uM after 36 hrs. In kind it is functional. Summed up:
as §1

The subject of another assay is MDA-MB-231. The assay can be described thus: Cytotoxicity against human MDA-MB-231 cells by MTT assay. Type of assay: functional, cell-based. Summed up:
as §2

The test system of assay [6] is HT-1080. The assay can be described thus: Inhibition of tubulin polymerization in human HT1080 cells after 36 hrs by Western analysis. Type of assay: functional, cell-based. Summed up: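 Cells lysed in 20 mM Tris-HCl pH 6.8, 1 mM MgCl2, 2 mM EGTA, 0.5% NP-40 with protease/phosphatase inhibitors; spun 13,000 × g 10 min to separate soluble from polymerized tubulin pellet; fractions run on 10% SDS-PAGE, anti-α-tubulin Western blot.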

On to `Nn1c(-c2ccccc2)nc2c(-c3ccc(Br)cc3)nc3ccc(Cl)cc3c2c1=O`, for which the Activity worked out at 28% in the assay on HT-1080 [1], 26.22% with HT-1080 [2], 5.51% in the assay with HT-1080 [3] and 45.78% with HT-1080 [5]. The values for the IC50 in the assay on HT-1080 [4], with HT-29 and in the assay on MDA-MB-231 were 1.48 µM, 2.14 µM and 13.7 µM, respectively.

In the case of `Nn1c(-c2ccccc2)nc2c(-c3ccc(Cl)cc3)nc3ccc(Cl)cc3c2c1=O`, the Activity with HT-1080 [1] came to 26.86%; in the assay with HT-1080 [2], 22.46%; with HT-1080 [3] it was 2.21%; in the assay with HT-1080 [5], 50.68%. Besides, the IC50 (as a rule, the concentration that inhibits the measured activity by half) came out at 2.9 µM in the assay with HT-1080 [4], 4.68 µM in the assay with HT-29 and 15.8 µM in the assay on MDA-MB-231.

Take `Cc1nc2c(-c3ccc(Cl)cc3)nc3ccc(Cl)cc3c2c(=O)n1N`: the half-inhibitory concentration (IC50) with HT-1080 [4] is 34.3 µM; in the assay on HT-29, 52 µM; in the assay with MDA-MB-231, > 100 µM.

As to `Nn1c(-c2ccc(Cl)cc2)nc2c(-c3ccc(Cl)cc3)nc3ccc(Cl)cc3c2c1=O`, the Activity with HT-1080 [1] was 11.26%; in the assay with HT-1080 [2], 31.49%; in the assay on HT-1080 [3], 7.62%; in the assay with HT-1080 [5] it was 57.25%; in the assay with HT-1080 [6] it was “Dose-dependent effect”. The IC50 in the assay on HT-1080 [4] amounted to 1.23 µM; in the assay with HT-29, 1.97 µM; in the assay on MDA-MB-231, 1.82 µM.

Consider `Cc1nc2c(-c3ccc(Br)cc3)nc3ccccc3c2c(=O)n1N`, for which the IC50 with HT-1080 [4] was 44.8 µM; in the assay with HT-29, 77.8 µM; in the assay with MDA-MB-231, > 100 µM.

With `Cc1nc2c(-c3ccc(Cl)cc3)nc3ccccc3c2c(=O)n1N`, the IC50 in the assay on HT-1080 [4], with HT-29 and with MDA-MB-231 was > 100 µM in each case.

With `Nn1c(-c2ccc(Cl)cc2)nc2c(-c3ccc(Br)cc3)nc3ccc(Cl)cc3c2c1=O`, the Activity is on record as 22.48% in the assay with HT-1080 [1], 27.75% with HT-1080 [2], 9.14% with HT-1080 [3] and 49.76% in the assay on HT-1080 [5]. Besides, the IC50 in the assay with HT-1080 [4] was 1.84 µM; in the assay with HT-29, 2.82 µM; in the assay on MDA-MB-231, 2.89 µM.

As to `COc1cccc2c1C(=O)c1c(O)c3c(c(O)c1C2=O)C[C@@](O)(C(=O)CO)C[C@@H]3O[C@H]1C[C@H](N)[C@H](O)[C@H](C)O1` [DOXORUBICIN], the values for the IC50 with HT-1080 [4], in the assay with HT-29 and in the assay with MDA-MB-231 were 0.022 µM, 0.35 µM and 0.03 µM, respectively.

For `Nn1c(-c2ccccc2)nc2c(-c3ccc(Cl)cc3)nc3ccccc3c2c1=O`, the results for the IC50 in the assay with HT-1080 [4], in the assay with HT-29 and in the assay on MDA-MB-231 were 23 µM, > 100 µM and > 100 µM, respectively.

Consider `Nn1c(-c2ccccc2)nc2c(-c3ccc(Br)cc3)nc3ccccc3c2c1=O`, for which the half-inhibitory concentration (IC50) is 47.4 µM in the assay with HT-1080 [4], 89.9 µM in the assay on HT-29 and > 100 µM in the assay on MDA-MB-231.

As for `Nn1c(-c2ccc(Cl)cc2)nc2c(-c3ccc(Br)cc3)nc3ccccc3c2c1=O`, the IC50 worked out at 10.8 µM in the assay on HT-1080 [4], 23.2 µM in the assay with HT-29 and 34.2 µM in the assay with MDA-MB-231.

On to `Nn1c(-c2ccc(Cl)cc2)nc2c(-c3ccc(Cl)cc3)nc3ccccc3c2c1=O`, for which the values for the half-inhibitory concentration (IC50) in the assay on HT-1080 [4], in the assay on HT-29 and in the assay with MDA-MB-231 were 6.84 µM, 18.1 µM and 55.3 µM, respectively.
